Assay [1] concerns Col2. Nature of the assay: Concentration required for 50% inhibition of Col2 cell line (human colon carcinoma cells). It counts as functional, cell-based. Put shortly:
(§1)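 Cytotoxicity in cultured human cancer cells (Col2 colon carcinoma; A549 lung carcinoma). Cells were exposed to serial dilutions of compound, and the value is the concentration giving 50% survival.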

For assay [2], the system named is A549. Briefly: Concentration required for 50% inhibition of A549 cell line (human lung carcinoma cells). Format: functional, cell-based. A digest of the protocol: as §1
Assay [3] addresses Adenosylhomocysteinase (Homo sapiens, UniProt P23526). Nature of the assay: Inhibitory activity against enzyme S-adenosyl-homocysteine hydrolase of human placenta.

Sequence of Adenosylhomocysteinase (P23526 whole entry): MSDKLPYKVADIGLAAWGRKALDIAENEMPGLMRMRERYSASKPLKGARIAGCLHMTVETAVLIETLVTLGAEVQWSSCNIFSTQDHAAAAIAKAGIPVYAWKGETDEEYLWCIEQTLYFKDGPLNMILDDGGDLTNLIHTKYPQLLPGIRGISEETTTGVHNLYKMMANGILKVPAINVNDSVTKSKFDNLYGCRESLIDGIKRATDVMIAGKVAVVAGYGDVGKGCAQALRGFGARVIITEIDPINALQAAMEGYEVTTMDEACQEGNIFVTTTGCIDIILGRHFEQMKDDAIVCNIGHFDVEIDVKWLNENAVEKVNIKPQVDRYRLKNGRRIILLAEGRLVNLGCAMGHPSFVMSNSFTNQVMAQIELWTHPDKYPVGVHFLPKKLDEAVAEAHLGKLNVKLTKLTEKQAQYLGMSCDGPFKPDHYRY

With `Nc1ncnc2c1ncn2[C@@H]1C(F)=C(CO)[C@@H](O)[C@H]1O` [FLUORO-NEPLANOCIN A], the concentration for half-maximal inhibition (IC50) in assay [1] came out at 1.4 µM; in assay [2], 4.6 µM; in assay [3], 0.48 µM.
For `[N-]=[N+]=NCC1=C(F)[C@@H](n2cnc3c(N)ncnc32)[C@H](O)[C@@H]1O`, in that order: 35.9 µM, 53 µM and more than 100 µM.
For `Nc1ncnc2c1ncn2[C@@H]1C(F)=C(CS)[C@@H](O)[C@H]1O`, in that order: more than 100 µM, more than 100 µM and 97.3 µM.
For `Nc1ncnc2c1ncn2[C@@H]1C(F)=C(CF)[C@@H](O)[C@H]1O`, in that order: more than 100 µM, more than 100 µM and more than 100 µM.
In the case of `NCC1=C(F)[C@@H](n2cnc3c(N)ncnc32)[C@H](O)[C@@H]1O`, the IC50 in assay [1] came to 39.2 µM; in assay [2] it was 42.8 µM; in assay [3] it was 12.7 µM.

Broadly, the IC50 is the concentration at which inhibition is half-maximal. Low values mean greater potency, high ones weaker potency.
